We go through one compound from ChEMBL document CHEMBL4813972, “A grafted peptidomimetic for EGFR heterodimerization inhibition: Implications in NSCLC models” (Eur J Med Chem, 2021).

Usually IC50 stands for the midpoint of a concentration-inhibition curve.

Calls of active or inactive are those of the source. The calls are words filed in the database; no cut-off is given here.

Series [1] concerns Calu-3. The series can be described thus: Antiproliferative activity against human Calu-3 cells overexpressing HER2 assessed as cell growth inhibition incubated for 72 hrs by cell titer glo assay. The format is functional, cell-based. The conditions noted are these: Calu-3, 72 h. (Cellular ATP, detected with luciferase, serves as a proxy for viable cell number.)
Series [2] can be described thus: Toxicity in Foxn1nu/Foxn1+ mouse xenografted with human A549 cells harbouring KRAS mutant/wild type EGFR assessed as enlarged cells in lung at 6 mg/kg, iv administered twice a week for 5 weeks. The conditions noted are these: in vivo, 840 h. Background: A xenograft is tissue or cells of one species grown in another, often human tumour cells in immunodeficient mice.

The target of series [3] is ErbB-2/ErbB-3 heterodimer (Homo sapiens) (UniProt P04626+P21860). Kind of series: Inhibition of HER2/HER3 dimerization in human A549 cells incubated for 48 hrs by proximity ligation assay. The class given is cell-based. The conditions noted are these: dose 0.5-1 µM. The gist of the method:
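A549 or Calu-3 cells (~1×10^4/well) on chamber slides, treated 48 h with 0.5 or 1 μM peptide. Controls: no compound, and one primary antibody omitted. Cells fixed in cold methanol, primary antibodies (EGFR, HER2, HER3) applied overnight at 4 °C, then PLA probes. Red fluorescence imaged at 40x and quantified over 3–6 fields.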

For series [4], the system named is Mus musculus. Kind of series: In vivo inhibition of HER2/HER3 dimerization in human A549 cells harbouring KRAS mutant/wild type EGFR xenografted in Foxn1nu/Foxn1+ mouse by measuring reduction in red fluorescence at 6 mg/kg, iv administered twice a week for 5 weeks by proximity ligation assay. The class given is functional, organism-based. The gist of the method: (§1)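 Lung tumor sections from the A549-Red-FLuc i.v. metastasis mice (6 mg/kg i.v. twice weekly; sacrificed day 35). FFPE sections had citrate pH 6.0 antigen retrieval at 100 °C, peroxidase and serum blocking, primaries overnight at 4 °C, and PLA probes for EGFR:HER2 and HER2:HER3. Red fluorescence imaged at 40×.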

The target in series [5] is Receptor tyrosine-protein kinase erbB-2 (Homo sapiens) (UniProt P04626). The series can be described thus: Inhibition of HER2 ECD in human A549 cells assessed as reduction in HER2 intracellular kinase domain phosphorylation at 1 uM incubated for 40 hrs by Western blot analysis. The class given is cell-based. A general note: In western blotting, separated proteins are transferred to a membrane and probed.
Chain of Receptor tyrosine-protein kinase erbB-2 (Homo sapiens) (P04626 whole entry, the tested form may be a part): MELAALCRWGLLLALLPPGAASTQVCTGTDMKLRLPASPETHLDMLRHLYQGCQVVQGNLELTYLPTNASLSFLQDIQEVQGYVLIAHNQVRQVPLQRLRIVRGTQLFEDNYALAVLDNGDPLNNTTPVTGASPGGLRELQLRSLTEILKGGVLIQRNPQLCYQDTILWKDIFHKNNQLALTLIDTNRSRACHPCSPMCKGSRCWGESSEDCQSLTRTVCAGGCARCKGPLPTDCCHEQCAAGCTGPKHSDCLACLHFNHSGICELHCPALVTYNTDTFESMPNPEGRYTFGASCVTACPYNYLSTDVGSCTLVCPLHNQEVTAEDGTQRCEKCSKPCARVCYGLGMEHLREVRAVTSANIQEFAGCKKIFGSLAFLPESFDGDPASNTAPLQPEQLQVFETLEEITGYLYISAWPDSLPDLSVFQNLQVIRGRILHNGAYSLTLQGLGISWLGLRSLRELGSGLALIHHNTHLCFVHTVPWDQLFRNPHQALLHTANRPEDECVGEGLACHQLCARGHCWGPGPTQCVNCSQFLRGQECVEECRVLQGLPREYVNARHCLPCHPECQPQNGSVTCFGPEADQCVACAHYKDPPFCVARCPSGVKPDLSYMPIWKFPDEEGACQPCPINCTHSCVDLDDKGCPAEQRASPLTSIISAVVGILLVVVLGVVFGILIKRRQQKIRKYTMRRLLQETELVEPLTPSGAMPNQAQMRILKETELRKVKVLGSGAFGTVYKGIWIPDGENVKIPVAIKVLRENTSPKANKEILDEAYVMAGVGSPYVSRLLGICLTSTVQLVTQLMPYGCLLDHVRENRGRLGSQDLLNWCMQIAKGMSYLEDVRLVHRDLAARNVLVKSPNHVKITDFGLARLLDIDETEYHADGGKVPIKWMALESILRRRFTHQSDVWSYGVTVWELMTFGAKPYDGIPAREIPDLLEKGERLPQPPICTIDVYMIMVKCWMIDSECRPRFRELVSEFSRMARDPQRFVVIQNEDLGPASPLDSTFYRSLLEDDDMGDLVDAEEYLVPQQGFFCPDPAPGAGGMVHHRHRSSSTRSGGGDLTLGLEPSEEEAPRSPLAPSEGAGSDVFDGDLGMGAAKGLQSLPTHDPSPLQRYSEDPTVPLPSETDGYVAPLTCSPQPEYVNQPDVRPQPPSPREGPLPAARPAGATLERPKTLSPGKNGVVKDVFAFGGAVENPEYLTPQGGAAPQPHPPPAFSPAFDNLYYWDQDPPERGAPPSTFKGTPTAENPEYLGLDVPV

In series [6] the test system is Mus musculus. The series can be described thus: In vivo inhibition of HER2/EGFR dimerization in human A549 cells harbouring KRAS mutant/wild type EGFR xenografted in Foxn1nu/Foxn1+ mouse by measuring reduction in red fluorescence at 6 mg/kg, iv administered twice a week for 5 weeks by proximity ligation assay. The class given is functional, organism-based. The method, boiled down:
as §1

A short description of series [7]: Toxicity in BALB/c mouse assessed as Ki-67 expression in spleenocytes at 6 mg/kg, iv administered on day 0 and 10 and spleenocytes collected on day 13 and incubated for 48 hrs by flow cytometry analysis. The class given is organism-based. The conditions noted are these: in vivo, 360 h, time 15 day. The gist of the method:
(§2)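 Female BALB/c mice given 6 mg/kg peptide in PBS i.v. (or PBS) on days 0 and 10, 12 mice in total. Splenocytes harvested day 13, RBC-lysed, and ≥2×10^6 cultured 48 h in RPMI/10% FBS with control media or peptide. Cells then stained for viability, CD3/CD4/CD8a and intracellular Ki67, and analyzed by flow cytometry.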

Series [8] is described as follows: Toxicity in BALB/c mouse assessed as Ki-67 expression in CD4+CD8+ at 6 mg/kg, iv administered on day 0 and 10 and spleenocytes collected on day 13 and incubated for 48 hrs by flow cytometry analysis. Particulars: in vivo, 360 h, time 15 day. The format is organism-based. The gist of the method: as §2
Series [9] in a line: Toxicity in Foxn1nu/Foxn1+ mouse xenografted with human Calu-3 cells assessed as clinical observation at 8 mg/kg, IT(Intratumoral) administered thrice a week for 28 days and measured on day 28. The format is organism-based. The conditions noted are these: in vivo, other, 672 h, time 28 day.
Series [10] in a line: Toxicity in BALB/c mouse assessed as Ki-67 expression in CD8+ at 6 mg/kg, iv administered on day 0 and 10 and spleenocytes collected on day 13 and incubated for 48 hrs by flow cytometry analysis. The class given is organism-based. Particulars: in vivo, 360 h, time 15 day. The method, boiled down:
as §2

As to `CC[C@H](C)[C@H]1C(=O)NC(=O)[C@H](CCCNC(=N)N)NC(=O)C[C@@H](c2cccc3ccccc23)NC(=O)N[C@H]2CSSC[C@H](NC(=O)C[C@@H](c3cccc4ccccc34)NC(=O)[C@H](CCCNC(=N)N)NC(=O)[C@@H]3CCCN3C(=O)[C@@H]3CCCN13)C(=O)N[C@@H](Cc1ccccc1)C(=O)N1CCC[C@H]1C(=O)N[C@@H](CC(=O)O)C(=O)NC(=O)[C@H](CC(=O)O)NC(=O)[C@H](Cc1ccccc1)NC2=O`, the IC50 in [1] amounted to 0.073 µM. In addition, the Activity entry in [2], in series [7], in series [8], in [9] and in [10] was “Non-Toxic” throughout. Moreover, the inhibition result in [3] was “Dose-Dependent Effect”. The inhibition result in series [4], in [5] and in series [6] was “Active” each time.
